In ChEMBL document CHEMBL1134370, “Pharmacophore analysis of the nuclear oxysterol receptor LXRalpha” (J Med Chem, 2001):

Experiments:
[1] = molecular target: T1, Oxysterols receptor LXR-alpha (Homo sapiens) (UniProt Q13133); test: Tested for its ability to activate Liver X receptor-alpha expressed as Relative efficacy determined by maximal increase in relative fluorescence in LiSA
T1 sequence (whole entry): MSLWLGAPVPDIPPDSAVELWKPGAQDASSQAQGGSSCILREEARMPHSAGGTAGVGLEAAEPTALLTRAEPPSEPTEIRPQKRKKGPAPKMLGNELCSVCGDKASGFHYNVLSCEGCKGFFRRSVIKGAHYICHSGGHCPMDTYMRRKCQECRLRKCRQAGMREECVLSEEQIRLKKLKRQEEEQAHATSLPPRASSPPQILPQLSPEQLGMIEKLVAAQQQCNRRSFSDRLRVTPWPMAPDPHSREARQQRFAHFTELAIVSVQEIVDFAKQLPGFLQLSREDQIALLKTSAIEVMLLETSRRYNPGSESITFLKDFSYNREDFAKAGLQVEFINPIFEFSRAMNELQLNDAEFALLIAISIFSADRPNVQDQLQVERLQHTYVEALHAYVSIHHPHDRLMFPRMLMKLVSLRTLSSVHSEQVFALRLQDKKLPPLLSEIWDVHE
In short: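 Human LXRα ligand-binding domain (aa 183-447) with a His tag, expressed in E. coli, biotinylated and coupled to streptavidin-allophycocyanin. A biotinylated SRC1 peptide (aa 675-699) was coupled to streptavidin-europium. Final concentrations: 10 nM protein and peptide in pH 7.5 MOPS buffer, compound 1 nM–100 µM. Incubated 2-4 h at room temperature; time-resolved FRET read at 665 nm. Efficacy is the maximal fluorescence increase relative to 24(S),25-epoxycholesterol.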

[2] = molecular target: T2, Oxysterols receptor LXR-alpha (Homo sapiens, UniProt Q13133); test: Concentration required for half maximal activity was calculated in human nuclear oxysterol receptor liver X receptor-alpha in LiSA.
T2 sequence (Q13133 whole entry): T1 sequence (whole entry)
In short: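 Human LXRα ligand-binding domain (aa 183-447) with His tag, expressed in E. coli, purified and biotinylated. Protein and biotinylated SRC1 peptide (aa 675-699) were pre-bound to streptavidin-APC and streptavidin-europium. The final mix (10 nM each) was read by TR-FRET at 665 nm after 2-4 h at room temperature. Compounds 1 nM-100 µM; EC50 from half-maximal fluorescence, n = 3, standard error.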

[3] = molecular target: T2, Oxysterols receptor LXR-alpha; test: Binding affinity towards LXR alpha receptor was determined in a competition binding assay
[4] = molecular target: T1, Oxysterols receptor LXR-alpha (Homo sapiens); test: Tested for its ability to activate Liver X receptor-alpha expressed as Relative efficacy determined by maximal increase in relative fluorescence in LiSA by 100 uM
In short: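 TR-FRET ligand-sensing assay of SRC1 peptide recruitment to biotinylated human LXRα LBD (aa 183-447, E. coli), 10 nM each in MOPS/NaF buffer pH 7.5. Run at room temperature for 2-4 h, read at 665 nm. Relative efficacy is the maximal increase in relative fluorescence compared with 24(S),25-epoxycholesterol. Compounds tested up to 100 µM.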

Row | Structure (SMILES) | RE [1] | EC50 [2] [nM] | Ki [3] [nM] | RE [4]
1 | CC(C)CCC[C@@H](C)[C@H]1CC[C@H]2[C@@H]3CC=C4C[C@@H](O)CC[C@]4(C)[C@H]3CC[C@]12C | < 0.1 | – | – | –
2 | C[C@H](C[C@@H](CO)C(C)(C)O)[C@H]1CC[C@H]2[C@@H]3CC=C4C[C@@H](O)CC[C@]4(C)[C@H]3CC[C@]12C | < 0.1 | – | – | –
3 | CC(C)[C@@H](O)CC[C@@H](C)[C@H]1CC[C@H]2[C@@H]3CC=C4C[C@@H](O)CC[C@]4(C)[C@H]3CC[C@]12C | 1 | 130 | – | –
4 | COC(=O)CC[C@@H](C)[C@H]1CC[C@H]2[C@@H]3CC=C4C[C@@H](O)CC[C@]4(C)[C@H]3CC[C@]12C | 1.1 | 105 | – | –
5 | CC(C)C[C@@H](O)C[C@@H](C)[C@H]1CC[C@H]2[C@@H]3CC=C4C[C@@H](O)CC[C@]4(C)[C@H]3CC[C@]12C | < 0.1 | – | – | –
6 | CC(C)[C@H](O)CC[C@@H](C)[C@H]1CC[C@H]2[C@@H]3CC=C4C[C@@H](O)CC[C@]4(C)[C@H]3CC[C@]12C | 0.85 | 220 | – | –
7 | CC(C)CC[C@@H](O)[C@@H](C)[C@H]1CC[C@H]2[C@@H]3CC=C4C[C@@H](O)CC[C@]4(C)[C@H]3CC[C@]12C [22(R)-HYDROXYCHOLESTEROL] | 0.85 | 325 | – | –
8 | C[C@H](CCC(=O)N(C)C)[C@H]1CC[C@H]2[C@@H]3CC=C4C[C@@H](O)CC[C@]4(C)[C@H]3CC[C@]12C | 1.4 | 170 | – | –
9 | C[C@H](CCCC(C)(C)O)[C@H]1CC[C@H]2[C@@H]3CC=C4C[C@@H](O)CC[C@]4(C)[C@H]3CC[C@]12C | 0.35 | 1160 | – | –
10 | CC(C)CC[C@H](O)[C@@H](C)[C@H]1CC[C@H]2[C@@H]3CC=C4C[C@@H](O)CC[C@]4(C)[C@H]3CC[C@]12C | – | – | 180 | < 0.1
11 | C[C@H](CC[C@@H]1OC1(C)C)[C@H]1CC[C@H]2[C@@H]3CC=C4C[C@@H](O)CC[C@]4(C)[C@H]3CC[C@]12C [24(S),25-EPOXYCHOLESTEROL] | 1 | 460 | – | –
12 | C[C@H](CCC(=O)O)[C@H]1CC[C@H]2[C@@H]3CC=C4C[C@@H](O)CC[C@]4(C)[C@H]3CC[C@]12C | 0.2 | 3000 | – | –
13 | CC(C)C[C@H](O)C[C@@H](C)[C@H]1CC[C@H]2[C@@H]3CC=C4C[C@@H](O)CC[C@]4(C)[C@H]3CC[C@]12C | 0.7 | 5900 | – | –
14 | C[C@H](CC[C@H]1OC1(C)C)[C@H]1CC[C@H]2[C@@H]3CC=C4C[C@@H](O)CC[C@]4(C)[C@H]3CC[C@]12C | 1 | 670 | – | –
15 | CC(C)C(=O)CC[C@@H](C)[C@H]1CC[C@H]2[C@@H]3CC=C4C[C@@H](O)CC[C@]4(C)[C@H]3CC[C@]12C | 1.3 | 180 | – | –
16 | C[C@@H](CO)CCC[C@@H](C)[C@H]1CC[C@H]2[C@@H]3CC=C4C[C@@H](O)CC[C@]4(C)[C@H]3CC[C@]12C | 0.3 | 250 | – | –
17 | CC(C)CCC[C@](C)(O)[C@H]1CC[C@H]2[C@@H]3CC=C4C[C@@H](O)CC[C@]4(C)[C@H]3CC[C@@]21C | 1 | 470 | – | –
18 | C[C@H](CNC(=O)N(C)C)[C@H]1CC[C@H]2[C@@H]3CC=C4C[C@@H](O)CC[C@]4(C)[C@H]3CC[C@]12C | < 0.1 | – | – | –
19 | CC(C)C(=O)NC[C@@H](C)[C@H]1CC[C@H]2[C@@H]3CC=C4C[C@@H](O)CC[C@]4(C)[C@H]3CC[C@]12C | < 0.1 | – | – | –
20 | CNC(=O)CC[C@@H](C)[C@H]1CC[C@H]2[C@@H]3CC=C4C[C@@H](O)CC[C@]4(C)[C@H]3CC[C@]12C | 0.55 | 720 | – | –
